Seven compounds from ChEMBL document CHEMBL2331396, “Exploration of 1-(3-chloro-4-(4-oxo-4H-chromen-2-yl)phenyl)-3-phenylurea derivatives as selective dual inhibitors of Raf1 and JNK1 kinases for anti-tumor treatment” (Bioorg Med Chem, 2013) can be followed below.

Series [1] deals with Mitogen-activated protein kinase 3 (Homo sapiens) (UniProt P27361). Put plainly: Inhibition of ERK1 (unknown origin) at 50 uM. In a few lines:
(§1)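 Luminescent Kinase-Glo Plus assay. Enzyme, substrate, ATP and compound were mixed in pH 7.4 buffer containing 25 mM HEPES and 10 mM MgCl2, then incubated at 30 °C for 1 h. An equal volume of Kinase-Glo Plus reagent stopped the reaction before luminescence was read. Signal tracks remaining ATP and runs inversely to kinase activity; results are given as percent inhibition.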

The target in series [2] is Mitogen-activated protein kinase 8 (Homo sapiens) (UniProt P45983). Kind of series: Inhibition of JNK1 (unknown origin) at 50 uM. In a few lines: as §1
Chain of Mitogen-activated protein kinase 8 (Homo sapiens) (P45983 whole entry): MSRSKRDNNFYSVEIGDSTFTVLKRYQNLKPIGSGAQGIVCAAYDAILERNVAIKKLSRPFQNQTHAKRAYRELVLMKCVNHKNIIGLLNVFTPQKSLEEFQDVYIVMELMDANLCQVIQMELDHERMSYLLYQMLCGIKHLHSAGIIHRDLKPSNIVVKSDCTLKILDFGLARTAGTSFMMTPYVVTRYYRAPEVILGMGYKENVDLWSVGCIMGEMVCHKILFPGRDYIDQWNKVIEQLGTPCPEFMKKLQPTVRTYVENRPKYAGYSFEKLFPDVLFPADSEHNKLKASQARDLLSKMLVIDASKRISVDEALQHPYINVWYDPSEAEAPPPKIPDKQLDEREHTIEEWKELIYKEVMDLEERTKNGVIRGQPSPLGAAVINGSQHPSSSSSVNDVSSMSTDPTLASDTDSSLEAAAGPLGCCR
Series [3] in a line: Cytotoxicity against human HL7702 cells assessed as inhibition rate at 100 uM measured after 48 hrs by MTT assay. The class given is cell-based, L02. To be noted: read-out: INH. In a few lines:
(§2)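 Normal liver cells were grown in DMEM with 10% FBS plus penicillin/streptomycin at 37 °C, 5% CO₂. They were seeded at 5 × 10⁵ cells/mL and incubated 24 h. Compounds from DMSO stock were added at final 50 or 100 µM (DMSO <1%), in triplicate, for 48 h. MTT was added for 4 h, formazan dissolved in DMSO, A495 read, and inhibition rate calculated.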
On the technique in general: Tetrazolium dyes change colour on reduction, which living cells bring about.

Series [4] has as its system HepG2. Kind of series: Antiproliferative activity against human HepG2 cells assessed as growth inhibition measured after 48 hrs by MTT assay. The class given is functional, cell-based. To be noted: HepG2, 48 h. Summed up:
(§3)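 Compounds dissolved in DMSO and diluted in medium to final 0.5–50 µM (final DMSO <1%). Cells were grown in DMEM with 10% FBS, penicillin and streptomycin at 37 °C, 5% CO₂. They were seeded at 5 × 10⁵ cells/mL, incubated 24 h, then treated in triplicate per concentration for 48 h. MTT was added for 4 h, formazan dissolved in DMSO, absorbance read at 495 nm, and IC50 derived.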

Series [5] is described as follows: Cytotoxicity against human QSG7701 cells assessed as inhibition rate at 50 uM measured after 48 hrs by MTT assay. The class given is cell-based. To be noted: read-out: INH. In a few lines:
as §2

A short description of series [6]: Cytotoxicity against human HL7702 cells assessed as inhibition rate at 50 uM measured after 48 hrs by MTT assay. The class given is cell-based, L02. To be noted: read-out: INH. Summed up: as §2
Series [7] is described as follows: Cytotoxicity against human QSG7701 cells assessed as inhibition rate at 100 uM measured after 48 hrs by MTT assay. The class given is cell-based. Particulars: read-out: INH. Summed up: as §2
The test system of series [8] is A549. Put plainly: Antiproliferative activity against human A549 cells assessed as growth inhibition measured after 48 hrs by MTT assay. In kind it is functional, cell-based. To be noted: A549, 48 h. Summed up:
as §3

Series [9] has as its system HCT-116. Put plainly: Antiproliferative activity against human HCT116 cells assessed as growth inhibition measured after 48 hrs by MTT assay. In kind it is functional, cell-based. Particulars: HCT-116, 48 h. Summed up: as §3
Series [10] deals with Mitogen-activated protein kinase 14 (Homo sapiens) (UniProt Q16539). Kind of series: Inhibition of p38-alpha (unknown origin) at 50 uM. Summed up: (§4)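 Kinase-Glo Plus luminescent assay. Enzyme, substrate, ATP and compound were mixed in 25 mM HEPES pH 7.4 with 10 mM MgCl₂ and incubated 1 h at 30 °C. The reaction was stopped with an equal volume of Kinase-Glo Plus reagent. Luminescence reflects remaining ATP, inversely related to kinase activity, and is reported as percent inhibition at a single concentration.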
Chain of Mitogen-activated protein kinase 14 (Homo sapiens) (Q16539 whole entry): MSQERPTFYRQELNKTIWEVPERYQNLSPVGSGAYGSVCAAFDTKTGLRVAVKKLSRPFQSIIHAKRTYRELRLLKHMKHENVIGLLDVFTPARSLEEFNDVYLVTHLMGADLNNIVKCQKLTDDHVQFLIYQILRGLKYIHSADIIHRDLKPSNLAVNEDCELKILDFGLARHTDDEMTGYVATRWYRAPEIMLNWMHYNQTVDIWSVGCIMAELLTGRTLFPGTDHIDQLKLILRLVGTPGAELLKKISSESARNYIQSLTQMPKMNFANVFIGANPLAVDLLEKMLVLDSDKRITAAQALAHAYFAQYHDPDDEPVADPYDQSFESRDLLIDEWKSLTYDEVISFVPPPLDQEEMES

The target in series [11] is RAF proto-oncogene serine/threonine-protein kinase (Homo sapiens) (UniProt P04049). Kind of series: Inhibition of Raf1 (unknown origin) at 50 uM. Summed up: as §4
Chain of RAF proto-oncogene serine/threonine-protein kinase (Homo sapiens) (P04049 whole entry): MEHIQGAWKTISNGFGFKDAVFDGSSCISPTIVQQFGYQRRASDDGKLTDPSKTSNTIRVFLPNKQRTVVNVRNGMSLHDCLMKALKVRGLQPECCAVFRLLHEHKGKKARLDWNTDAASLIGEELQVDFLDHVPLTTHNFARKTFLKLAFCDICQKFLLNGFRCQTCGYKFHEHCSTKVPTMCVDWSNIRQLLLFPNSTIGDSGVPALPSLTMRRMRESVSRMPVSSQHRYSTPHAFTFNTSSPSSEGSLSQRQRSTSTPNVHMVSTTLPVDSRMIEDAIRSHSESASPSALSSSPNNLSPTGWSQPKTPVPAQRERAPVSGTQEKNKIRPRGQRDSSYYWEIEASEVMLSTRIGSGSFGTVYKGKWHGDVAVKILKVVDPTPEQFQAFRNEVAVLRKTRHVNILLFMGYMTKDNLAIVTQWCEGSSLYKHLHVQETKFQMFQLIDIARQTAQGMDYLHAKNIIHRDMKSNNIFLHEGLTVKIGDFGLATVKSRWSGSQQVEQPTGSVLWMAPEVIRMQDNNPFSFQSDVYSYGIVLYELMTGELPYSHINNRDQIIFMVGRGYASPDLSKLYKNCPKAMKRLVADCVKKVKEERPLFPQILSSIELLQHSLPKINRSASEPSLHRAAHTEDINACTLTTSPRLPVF

pIC50: −log10 of the molar value.

Chain of Mitogen-activated protein kinase 3 (Homo sapiens) (P27361 whole entry): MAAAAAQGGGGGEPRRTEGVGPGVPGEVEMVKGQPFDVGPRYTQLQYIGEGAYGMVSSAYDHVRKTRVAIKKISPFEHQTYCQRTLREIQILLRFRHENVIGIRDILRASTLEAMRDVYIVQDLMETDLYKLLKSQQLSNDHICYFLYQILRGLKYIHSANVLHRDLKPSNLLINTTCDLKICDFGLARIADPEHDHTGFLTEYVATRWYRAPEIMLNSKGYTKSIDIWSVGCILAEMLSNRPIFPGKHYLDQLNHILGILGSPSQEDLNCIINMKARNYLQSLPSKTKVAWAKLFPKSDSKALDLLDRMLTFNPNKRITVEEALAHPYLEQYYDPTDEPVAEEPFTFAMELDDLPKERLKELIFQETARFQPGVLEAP

For the compound `CN[C@@H]1C[C@H]2O[C@@](C)([C@@H]1OC)n1c3ccccc3c3c4c(c5c6ccccc6n2c5c31)C(=O)NC4`, the inhibition in [1] is 99.4%; in [2] it was 96%.
As to `O=C(Nc1cccc(Cl)c1)Nc1ccc(-c2cc(=O)c3ccc(O)cc3o2)c(Cl)c1`, the cytotoxicity at 48 h, 100 µM in series [3] was 83.8%; in [7] it was 43.2%. Further, the pIC50 in series [4] is 4.91; in [8], 4.77; in series [9], 4.59. Besides, the cytotoxicity at 48 h, 50 µM in series [5] was found to be 34.6%; in series [6] it was 80.2%.
As for `COc1ccc2oc(-c3ccc(NC(=O)Nc4ccc(Cl)c(Cl)c4)cc3Cl)cc(=O)c2c1`, the figures for the cytotoxicity at 48 h, 100 µM in [3] and in [7] were 77.9% and 42.5%, respectively. Besides, the figures for the negative logarithm of the IC50 (pIC50) in [4], in series [8] and in series [9] were 5.00, 4.81 and 5.07, respectively. Besides, the cytotoxicity at 48 h, 50 µM is 13.2% in series [5] and 66.4% in series [6].
For `Oc1ccc(-c2nc(-c3ccc(F)cc3)c(-c3ccncc3)[nH]2)cc1`, in series [10], the inhibition worked out at 106%.
`CNC(=O)c1cc(Oc2ccc(NC(=O)Nc3ccc(Cl)c(C(F)(F)F)c3)cc2)ccn1` [SORAFENIB]: the inhibition in series [11] was 101%. Besides, the cytotoxicity at 48 h, 100 µM in series [3] amounted to 20.2%; in series [7] it was 23.2%. The pIC50 was 5.30 in series [4], 5.35 in [8] and 5.64 in series [9]. Also, the figures for the cytotoxicity at 48 h, 50 µM in [5] and in [6] were 4.2% and 5.3%, respectively.
`CCc1ccc2oc(-c3ccc(NC(=O)Cc4cccc(F)c4)cc3Cl)cc(=O)c2c1`: the cytotoxicity at 48 h, 100 µM came to 44.6% in series [3] and 27.4% in series [7]. For the same compound, the pIC50 in [4] is 4.70; in [8], < 4.30; in [9] it was < 4.30. Moreover, the cytotoxicity at 48 h, 50 µM in series [5] is 22.4%; in series [6] it was 20.4%.
Turning to `CCc1ccc2oc(-c3ccc(NC(=O)Nc4cccc(Cl)c4)cc3Cl)cc(=O)c2c1`, the values for the cytotoxicity at 48 h, 100 µM in [3] and in series [7] were 37.2% and 18%, respectively. The pIC50 in series [4] is 4.51; in series [8] it was < 4.30; in series [9] it was 4.55. Moreover, the cytotoxicity at 48 h, 50 µM in series [5] was determined as 12.6%; in series [6], 9.4%.

For orientation: inhibition means the relative decrease from the control value, in per cent. As a reminder, the pIC50 is −log10 of the IC50, conventionally taken in molar units.
